Measurements from ChEMBL document CHEMBL2157952, “Chemotherapy of leishmaniasis. Part IX: synthesis and bioevaluation of aryl substituted ketene dithioacetals as antileishmanial agents” (Bioorg Med Chem Lett, 2012).
Calls of active or inactive are those of the source. The rule behind the calls is not given here.

What was measured:
Leishmania donovani [1] = assay: Antileishmanial activity against Leishmania donovani amastigotes infected in mouse J774A.1 cells after 72 hrs by luciferase reporter gene based luminometric analysis; assay type: functional, organism-based; conditions: J774.A1, 72 h
Outline: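 J-774A.1 macrophages seeded at 4 × 10⁴/well in RPMI-1640 + 10% FCS, 37 °C, CO₂. After 24 h, infected with stationary-phase luciferase-expressing promastigotes (4 × 10⁵/well). Medium replaced with compound, seven-point twofold dilutions from 40 µM, for 72 h. Steady Glo added, luminescence read as RLU. IC50 by nonlinear regression with four-parameter Hill fit.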

Leishmania donovani [2] = assay: Antileishmanial activity against Leishmania donovani MHOM/IN/80/Dd8 amastigotes infected in golden hamster assessed as inhibition of parasite multiplication at 50 mg/kg, ip for 5 days measured on day 7 by Giemsa staining; assay type: functional; conditions: for inhibition in vivo at 50 mg/kg: MHOM/IN/80/Dd8, ip, route intraperitoneal
Outline: (§1)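 Golden hamsters (inbred, either sex, 40–45 g) infected intracardially with 1 × 10⁷ amastigotes each; infection establishes in 15–20 days. Animals randomized by biopsy parasite burden, 5–6 per sample. Dosing began 2 days after biopsy, five consecutive days. Post-treatment biopsy on day 7 after last dose, amastigotes counted by Giemsa staining. PI = 100 − [ANAT × 100/(INAT × TIUC)] versus untreated controls.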

[3] = Cytotoxicity against human KB cells assessed as cell viability after 72 hrs by MTT assay; assay type: cell-based
Outline: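 Exponentially growing KB cells at 1 × 10⁵/well exposed 72 h at 37 °C in humidified CO₂/air to seven-point threefold dilutions from 400 µM; DMSO vehicle wells as control. MTT (5 mg/ml) added 2 h at 37 °C, supernatant removed, DMSO added, absorbance at 544 nm. CC50 is the concentration giving 50% viability reduction versus medium-only cells.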

[4] = Selectivity index, ratio of CC50 for human KB cells to IC50 for Leishmania donovani amastigotes infected in mouse J774A.1 cells; assay type: functional
Outline: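 SI = CC50 (KB cells, MTT, 72 h) divided by IC50 against intracellular amastigotes in J-774A.1 macrophages (luciferase read-out, 72 h).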

Leishmania donovani [5] = assay: Antileishmanial activity against Leishmania donovani MHOM/IN/80/Dd8 amastigotes infected in golden hamster assessed as inhibition of parasite multiplication at 30 mg/kg, po for 5 days measured on day 7 by Giemsa staining; assay type: functional; outline: as §1

Row | SMILES | IC50 (Leishmania donovani [1]) [µM] | inhibition (Leishmania donovani [2]) | CC50 at 72 h [3] [µM] | Ratio CC50/IC50 [4] | inhibition in vivo at 50 mg/kg (Leishmania donovani [2]) [%] | inhibition in vivo at 30 mg/kg (Leishmania donovani [5]) [%]
1 | CSC(=CC(=O)/C=C/c1ccc(Cl)cc1)SC | > 20 | inactive |  |  |  | 
2 | COc1cc(/C=C/C(=O)C=C(SC)SC)ccc1OCc1ccccc1 | 3.56 |  | 204 | 57.26 | 78 | 
3 | CSC(=CC(=O)/C=C/c1ccc(F)cc1)SC | > 40 | inactive |  |  |  | 
4 | CSC(=CC(=O)/C=C/c1ccc([N+](=O)[O-])cc1)SC | > 40 | inactive |  |  |  | 
5 | CSC(=CC(=O)/C=C/c1ccccc1Cl)SC | > 40 | inactive |  |  |  | 
6 | CSC(=CC(=O)/C=C/c1ccc(-n2ccnc2)cc1)SC | > 40 | inactive |  |  |  | 
7 | CSC(=CC(=O)/C=C/c1cccc([N+](=O)[O-])c1)SC | 5.12 |  | 9.83 | 1.92 | 82.8 | 
8 | CSC(=CC(=O)/C=C/c1ccc(-n2cnnc2)cc1)SC | > 20 | inactive |  |  |  | 
9 | CCCCCCCCCCCCCCCCOP(=O)([O-])OCC[N+](C)(C)C [MILTEFOSINE] | 12.5 |  | 3.23 | 0.26 |  | 95.3
